15 compounds from ChEMBL document CHEMBL4765456, “Discovery of novel liver X receptor inverse agonists as lipogenesis inhibitors” (Eur J Med Chem, 2020) can be followed below.

Structures are written as SMILES. Calls of active or inactive are those of the source. The calls are words filed in the database; no cut-off is given here.

What all share (assay type): cell-based
Data set [1] has as its target T1, Oxysterols receptor LXR-beta (Homo sapiens) (UniProt P55055).
T1 sequence (whole entry): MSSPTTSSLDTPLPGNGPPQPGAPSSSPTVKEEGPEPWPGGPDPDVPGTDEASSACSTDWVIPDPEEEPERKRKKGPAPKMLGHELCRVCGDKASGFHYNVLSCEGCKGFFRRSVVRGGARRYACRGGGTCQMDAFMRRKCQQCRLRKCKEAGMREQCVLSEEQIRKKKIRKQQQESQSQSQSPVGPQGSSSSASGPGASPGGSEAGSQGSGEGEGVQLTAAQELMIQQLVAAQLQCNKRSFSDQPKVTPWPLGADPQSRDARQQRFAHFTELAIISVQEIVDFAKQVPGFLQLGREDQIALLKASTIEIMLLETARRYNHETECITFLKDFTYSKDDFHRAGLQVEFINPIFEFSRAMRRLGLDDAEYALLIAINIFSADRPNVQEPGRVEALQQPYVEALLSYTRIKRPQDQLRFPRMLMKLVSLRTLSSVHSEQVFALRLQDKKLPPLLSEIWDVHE
Briefly: (§1) Inverse agonist activity at human LXRbeta transfected in human HEK293T cells co-transfected with pSG5 and pGL3/(DR-4)-c-fos-FF-luc/pCMV/Renilla-luc assessed as receptor transactivation incubated for 20 hrs by dual luciferase reporter gene assay.

Data set [2] has as its target T1, Oxysterols receptor LXR-beta (Homo sapiens). Put plainly: Agonist activity at human LXRbeta transfected in human HEK293T cells co-transfected with pSG5 and pGL3/(DR-4)-c-fos-FF-luc/pCMV/Renilla-luc assessed as receptor transactivation at 10 uM incubated for 20 hrs by dual luciferase reporter gene assay. The conditions noted are these: filed as agonist. In short, it runs like this: (§2)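 HEK293T cells seeded at 2 × 10^4 per well for 24 h, then transfected with pGL3/(DR-4)-c-fos-FF-luc, pCMV/Renilla-luc, pSG5/hRXRa and pSG5/hLXRa or pSG5/hLXRb. Compound added 5 h post-transfection and left 20 h. Firefly and Renilla luciferase read by dual-luciferase assay. Means ± SD from three independent experiments.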
(In a reporter assay the amount or activity of a reporter protein is the signal.)

Data set [3] has as its target T2, Oxysterols receptor LXR-alpha (Homo sapiens) (UniProt Q13133).
T2 sequence (whole entry): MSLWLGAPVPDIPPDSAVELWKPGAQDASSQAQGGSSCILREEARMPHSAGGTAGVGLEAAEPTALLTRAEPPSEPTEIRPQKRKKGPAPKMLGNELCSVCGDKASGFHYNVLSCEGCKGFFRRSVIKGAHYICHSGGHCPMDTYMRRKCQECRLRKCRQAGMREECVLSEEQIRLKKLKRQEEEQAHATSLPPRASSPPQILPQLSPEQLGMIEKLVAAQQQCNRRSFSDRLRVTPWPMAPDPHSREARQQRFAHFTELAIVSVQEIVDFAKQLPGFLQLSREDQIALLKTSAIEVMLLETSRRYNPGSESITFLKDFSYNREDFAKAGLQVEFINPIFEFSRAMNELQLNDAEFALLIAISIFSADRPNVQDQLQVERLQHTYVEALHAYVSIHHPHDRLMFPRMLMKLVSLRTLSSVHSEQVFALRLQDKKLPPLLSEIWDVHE
Put plainly: Agonist activity at human LXRalpha transfected in human HEK293T cells co-transfected with pSG5 and pGL3/(DR-4)-c-fos-FF-luc/pCMV/Renilla-luc assessed as receptor transactivation at 10 uM incubated for 20 hrs by dual luciferase reporter gene assay. The conditions noted are these: filed as agonist. In short, it runs like this: as §2

Data set [4] has as its target T3, Oxysterols receptor LXR-alpha (Homo sapiens, UniProt Q13133).
T3 sequence (Q13133 whole entry): T2 sequence (whole entry)
Put plainly: Inverse agonist activity at human LXRalpha transfected in human HEK293T cells co-transfected with pSG5 and pGL3/(DR-4)-c-fos-FF-luc/pCMV/Renilla-luc assessed as receptor transactivation incubated for 20 hrs by dual luciferase reporter gene assay.

The target of data set [5] is T4, Oxysterols receptor LXR-beta (Homo sapiens, UniProt P55055).
T4 sequence (P55055 whole entry): T1 sequence (whole entry)
Described as §1.

A further data set has as its system 3T3-L1. Briefly: Cytotoxicity against mouse 3T3-L1 cells assessed as reduction in cell viability at 10 uM incubated for 48 hrs by MTT assay. The conditions noted are these: 3t3-l1, 48 h. In short, it runs like this: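 Mouse 3T3-L1 cells in DMEM with 10% FBS, 1% penicillin/streptomycin, at 37 °C, 5% CO2. Plated at 2 × 10^3 per well for 24 h, then compound for 48 h. MTT read-out of viability. Means ± SD, three independent experiments.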
In general terms: Tetrazolium assays rely on reduction of a dye to a coloured formazan, in cell work by metabolically active cells.

A further data set relates to HEK-293T. Put plainly: Cytotoxicity against human HEK293T cells assessed as reduction in cell viability upto 10 uM incubated for 48 hrs by MTT assay. The method, boiled down: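 Cells kept in DMEM with 10% FBS and 1% penicillin/streptomycin at 37 °C, 5% CO2. HEK293T seeded at 5 × 10^3 per well for 24 h, then exposed to compound for 48 h. Viability read by MTT. Means ± SD of three independent experiments.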

A further data set has as its system HepG2. Put plainly: Cytotoxicity against human HepG2 cells assessed as reduction in cell viability at 10 uM incubated for 48 hrs by MTT assay. The conditions noted are these: hepg2, 48 h. In short, it runs like this: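 HepG2 grown in DMEM with 10% FBS at 37 °C, 5% CO2. Seeded at 1 × 10^5 per well for 24 h, treated 48 h, viability by MTT assay. Means ± SD from three independent experiments.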

`CC(C)[C@@H]1N(C(=O)OC(C)(C)C)CC[C@@]12C(=O)N(CCCC#N)c1ccccc12`: the result in data set [1] was inactive.

With `COC(=O)c1ccc(N2C(=O)[C@@]3(CCN(C(=O)OC(C)(C)C)[C@H]3C(C)C)c3ccccc32)cc1`, in data set [1], the outcome was inactive.

`CC(C)[C@@H]1N(C(=O)OC(C)(C)C)CC[C@@]12C(=O)N(c1ccc(CO)cc1)c1ccccc12`: in data set [1], the result was inactive.

Turning to `CC(C)[C@@H]1N(C(=O)C(C)(C)C)CC[C@@]12C(=O)N(c1cccc(-c3ccc(C(=O)N(C)C)c(Cl)c3)c1)c1ccccc12`, the outcome in data set [2] and in data set [3] was Active. In addition, in data set [1], the outcome was inactive.

Usually IC50 stands for the concentration that gives 50% inhibition. `CC(C)[C@@H]1N(C(=O)OC(C)(C)C)CC[C@@]12C(=O)N(c1cccc(-c3ccc(C(=O)O)c(S(C)(=O)=O)c3)c1)c1ccccc12`: the IC50 result in data set [4] was “Not Active”.

As for `COC(=O)c1ccc(N2C(=O)[C@@]3(CCN(C(=O)OC(C)(C)C)[C@H]3C(C)C)c3ccccc32)cc1S(C)(=O)=O`, the result in data set [2] and in data set [3] was Active. Also, the result in data set [1] was inactive.

In the case of `CC(C)[C@@H]1N(C(=O)CC(C)(C)C)CC[C@@]12C(=O)N(c1cccc(-c3ccc(C(=O)N(C)C)c(Cl)c3)c1)c1ccccc12`, the result in data set [2] and in data set [3] was Active. The result in data set [1] was inactive.

On to `CC(C)[C@@H]1N(C(=O)OC(C)(C)C)CC[C@@]12C(=O)N(c1cccc(-c3ccc(CO)cc3)c1)c1ccccc12`, for which the IC50 result in data set [4] is listed as “Not Active”.

For `CC(C)[C@@H]1N(C(=O)OC(C)(C)C)CC[C@@]12C(=O)N(c1ccc(CO)c(S(C)(=O)=O)c1)c1ccccc12`, the result in data set [2] and in data set [3] was Active. Also, the result in data set [1] was inactive.

As to `CC(C)[C@@H]1N(C(=O)OC(C)(C)C)CC[C@@]12C(=O)N(c1cccc(-c3ccc4ccn(C)c4c3)c1)c1ccccc12`, the figures for the IC50 in data set [5] and in data set [4] were greater than 20 µM and “Not Active”, respectively.

Consider `CC(C)[C@@H]1N(C(=O)OC(C)(C)C)CC[C@@]12C(=O)N(CCCC(=O)O)c1ccccc12`, for which, in data set [1], the outcome was inactive.

For `CC(C)[C@H]1N(C(=O)OC(C)(C)C)CC[C@]12C(=O)N(c1cccc(-c3ccc(CO)c(S(C)(=O)=O)c3)c1)c1ccccc12`, the Activity entry with 3T3-L1, in the data set with HEK-293T and with HepG2 was “Non-Toxic” throughout.

On to `CC(C)[C@@H]1N(C(=O)OC(C)(C)C)CC[C@@]12C(=O)N(CCCCl)c1ccccc12`, for which, in data set [1], the outcome was inactive.

Consider `CC(C)[C@@H]1N(C(=O)OC(C)(C)C)CC[C@@]12C(=O)N(c1cccc(-c3ccc(CO)c(Cl)c3)c1)c1ccccc12`, for which the IC50 result in data set [4] was “Not Active”.

`CC(C)[C@@H]1N(C(=O)OC(C)(C)C)CC[C@@]12C(=O)N(c1cccc(-c3ccc(C(=O)N(C)C)c(Cl)c3)c1)c1ccccc12`: the outcome in data set [2] and in data set [3] was Active. In data set [1], the outcome was inactive.
